ChEMBL document CHEMBL5724801, “EUbOPEN Chemogenomics Library - Multiplex” (2024)
Values joined by “and” are separate entries in the source; they are usually repeats but may differ in a detail not shown here. Equal entries are not always repeated.

Tested on: HEK-293T
Assay: Multiplex assay against HEK293T
Format: toxicity, cell-based
Conditions: human
Outline: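 Live cells were stained at seeding with Hoechst33342, BioTracker Green Microtubule Cytoskeleton Dye, MitoTracker Red and Annexin V Alexa Fluor 680, then imaged on a CQ1 microscope at 37°C and 5% CO2 after compound addition. CellPathfinder machine-learning gating split cells into Hoechst high-intensity objects or normal cells. Normal cells were split into healthy, pyknosed or fragmented nuclei, and pyknosed cells into mitotic or apoptotic. Tubulin, mitochondrial-mass and membrane-permeability phenotypes are per cents of healthy-nucleus cells.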

[1] = 12 h, 1 µM, compound concentration 1 uM
[2] = 12 h, 10 µM, compound concentration 10 uM
[3] = 24 h, 1 µM, compound concentration 1 uM
[4] = 24 h, 10 µM, compound concentration 10 uM
[5] = 48 h, 1 µM, compound concentration 1 uM
[6] = 48 h, 10 µM, compound concentration 10 uM

## O=C(NCCN1CCC(n2c(=O)[nH]c3cc(Cl)ccc32)CC1)c1ccc(F)cc1 [HALOPEMIDE]
[1]
  Population Apoptotic (%): 46% and 43%
  Population Fragmented Nuclei (%): 5%
  Population Healthy Nuclei (%): 81% and 79%
  Population Hoechst High Intensity Objects (%): 7% and 10%
  Population Membrane Permeable-Phenotype (%): 0%
  Population Mitochondria Different-Phenotype (%): 54% and 62%
  Population Mitotic Cells (%): 53% and 56%
  Population Normal (%): 92% and 89%
  Population Pyknosed Nuclei (%): 13% and 15%
  Population Tubulin-Different-Phenotype (%): 42% and 29%
  Total Cell Count: 334 and 373
[2]
  Population Apoptotic (%): 39% and 65%
  Population Fragmented Nuclei (%): 5% and 6%
  Population Healthy Nuclei (%): 74% and 72%
  Population Hoechst High Intensity Objects (%): 14% and 13%
  Population Membrane Permeable-Phenotype (%): 0% and 1%
  Population Mitochondria Different-Phenotype (%): 76% and 84%
  Population Mitotic Cells (%): 60% and 34%
  Population Normal (%): 85% and 86%
  Population Pyknosed Nuclei (%): 20% and 21%
  Population Tubulin-Different-Phenotype (%): 68% and 59%
  Total Cell Count: 460 and 319
[3]
  Population Apoptotic (%): 40%
  Population Fragmented Nuclei (%): 7% and 9%
  Population Healthy Nuclei (%): 79%
  Population Hoechst High Intensity Objects (%): 3% and 6%
  Population Membrane Permeable-Phenotype (%): 1% and 0%
  Population Mitochondria Different-Phenotype (%): 35% and 37%
  Population Mitotic Cells (%): 59%
  Population Normal (%): 96% and 93%
  Population Pyknosed Nuclei (%): 12% and 11%
  Population Tubulin-Different-Phenotype (%): 24% and 21%
  Total Cell Count: 471 and 508
[4]
  Population Apoptotic (%): 27% and 64%
  Population Fragmented Nuclei (%): 8% and 9%
  Population Healthy Nuclei (%): 72% and 70%
  Population Hoechst High Intensity Objects (%): 8%
  Population Membrane Permeable-Phenotype (%): 1% and 0%
  Population Mitochondria Different-Phenotype (%): 63% and 78%
  Population Mitotic Cells (%): 72% and 35%
  Population Normal (%): 91%
  Population Pyknosed Nuclei (%): 19% and 20%
  Population Tubulin-Different-Phenotype (%): 64% and 62%
  Total Cell Count: 580 and 361
[5]
  Population Apoptotic (%): 30% and 28%
  Population Fragmented Nuclei (%): 13%
  Population Healthy Nuclei (%): 79%
  Population Hoechst High Intensity Objects (%): 1% and 3%
  Population Membrane Permeable-Phenotype (%): 1% and 0%
  Population Mitochondria Different-Phenotype (%): 21%
  Population Mitotic Cells (%): 69% and 71%
  Population Normal (%): 98% and 96%
  Population Pyknosed Nuclei (%): 6% and 7%
  Population Tubulin-Different-Phenotype (%): 16% and 10%
  Total Cell Count: 841 and 675
[6]
  Population Apoptotic (%): 37% and 60%
  Population Fragmented Nuclei (%): 14%
  Population Healthy Nuclei (%): 72% and 74%
  Population Hoechst High Intensity Objects (%): 8% and 6%
  Population Membrane Permeable-Phenotype (%): 1%
  Population Mitochondria Different-Phenotype (%): 57% and 64%
  Population Mitotic Cells (%): 62% and 40%
  Population Normal (%): 91% and 93%
  Population Pyknosed Nuclei (%): 12% and 11%
  Population Tubulin-Different-Phenotype (%): 55%
  Total Cell Count: 706 and 531

## COc1c(Nc2ccc(S(C)(=O)=O)nc2C)ncnc1OC1CCN(C(=O)OC(C)C)CC1 [ADP-597]
[1]
  Population Apoptotic (%): 29% and 38%
  Population Fragmented Nuclei (%): 5% and 4%
  Population Healthy Nuclei (%): 78% and 80%
  Population Hoechst High Intensity Objects (%): 6% and 3%
  Population Membrane Permeable-Phenotype (%): 0%
  Population Mitochondria Different-Phenotype (%): 47% and 62%
  Population Mitotic Cells (%): 70% and 62%
  Population Normal (%): 93% and 96%
  Population Pyknosed Nuclei (%): 16% and 14%
  Population Tubulin-Different-Phenotype (%): 36% and 25%
  Total Cell Count: 430 and 347
[2]
  Population Apoptotic (%): 47%
  Population Fragmented Nuclei (%): 7%
  Population Healthy Nuclei (%): 75% and 72%
  Population Membrane Permeable-Phenotype (%): 0%
  Population Mitochondria Different-Phenotype (%): 70% and 71%
  Population Mitotic Cells (%): 52%
  Population Normal (%): 91% and 74%
  Population Pyknosed Nuclei (%): 17% and 20%
  Population Tubulin-Different-Phenotype (%): 44% and 36%
  Total Cell Count: 302 and 238
[3]
  Population Apoptotic (%): 23% and 30%
  Population Fragmented Nuclei (%): 7% and 6%
  Population Healthy Nuclei (%): 81% and 84%
  Population Hoechst High Intensity Objects (%): 2% and 3%
  Population Membrane Permeable-Phenotype (%): 0% and 1%
  Population Mitochondria Different-Phenotype (%): 20% and 34%
  Population Mitotic Cells (%): 76% and 69%
  Population Normal (%): 97% and 96%
  Population Pyknosed Nuclei (%): 11% and 9%
  Population Tubulin-Different-Phenotype (%): 16% and 15%
  Total Cell Count: 587 and 447
[4]
  Population Apoptotic (%): 44% and 63%
  Population Fragmented Nuclei (%): 9% and 11%
  Population Healthy Nuclei (%): 74% and 71%
  Population Hoechst High Intensity Objects (%): 7% and 21%
  Population Membrane Permeable-Phenotype (%): 0%
  Population Mitochondria Different-Phenotype (%): 58% and 54%
  Population Mitotic Cells (%): 55% and 36%
  Population Normal (%): 92% and 78%
  Population Pyknosed Nuclei (%): 15% and 17%
  Population Tubulin-Different-Phenotype (%): 38% and 25%
  Total Cell Count: 355 and 300
[5]
  Population Apoptotic (%): 25% and 36%
  Population Fragmented Nuclei (%): 13%
  Population Healthy Nuclei (%): 78% and 77%
  Population Hoechst High Intensity Objects (%): 2% and 5%
  Population Membrane Permeable-Phenotype (%): 0% and 1%
  Population Mitochondria Different-Phenotype (%): 18% and 23%
  Population Mitotic Cells (%): 75% and 63%
  Population Normal (%): 97% and 94%
  Population Pyknosed Nuclei (%): 8% and 9%
  Population Tubulin-Different-Phenotype (%): 13% and 14%
  Total Cell Count: 924 and 590
[6]
  Population Apoptotic (%): 35% and 43%
  Population Fragmented Nuclei (%): 15% and 13%
  Population Healthy Nuclei (%): 73%
  Population Hoechst High Intensity Objects (%): 4% and 10%
  Population Membrane Permeable-Phenotype (%): 0%
  Population Mitochondria Different-Phenotype (%): 38% and 32%
  Population Mitotic Cells (%): 64% and 56%
  Population Normal (%): 95% and 89%
  Population Pyknosed Nuclei (%): 11% and 12%
  Population Tubulin-Different-Phenotype (%): 23% and 18%
  Total Cell Count: 494 and 392
